Consider 30 compounds from ChEMBL document CHEMBL4138313 (J Med Chem, 2018).

Format in all cases: cell-based
Data set [1] relates to MEF. Nature of the data set: Cytotoxicity against mouse PARP1 deficient MEF cells assessed as reduction in cell viability at 0.016 to 100 uM after 4 to 7 days by cell-titer glo assay. The gist of the method:
(§1)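 Cells kept at 37 °C, 5% CO2, 15% O2 in RPMI 1640 with 10% FBS and 1% penicillin/streptomycin. Seeded at 1,000 cells/well and dosed 24 h later at 100–0.016 µM. Exposure lasted 4–7 days, then viability was read by CellTiter Glo luminescence. Signal was normalized to percent survival against the mean of vehicle controls. Three repeat experiments.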

The test system of data set [2] is MEF. Briefly: Cytotoxicity against mouse wild type MEF cells assessed as reduction in cell viability after 4 to 7 days by cell-titer glo assay.
Data set [3] deals with MEF. Nature of the data set: Cytotoxicity against mouse PARP2 deficient MEF cells expressing PARP1 assessed as reduction in cell viability after 4 to 7 days by cell-titer glo assay.
Data set [4] addresses Poly [ADP-ribose] polymerase 1 (Homo sapiens, UniProt P09874). Nature of the data set: Binding affinity to PARP1 in human OVCAR8 cells assessed as reduction in [125I]-KX1 binding by gamma counting analysis.
Another data set deals with OVCAR-8. Nature of the data set: Cytotoxicity against human OVCAR8 cells assessed as cell survival at 10 uM after 4 to 7 days by cell-titer glo assay. The note with it: ovcar-8, 10 µM.
The subject of data set [5] is MEF. Briefly: Cytotoxicity against mouse PARP1 deficient MEF cells assessed as reduction in cell viability after 4 to 7 days by cell-titer glo assay.
Data set [6] deals with MEF. Briefly: Cytotoxicity against mouse wild type MEF cells assessed as reduction in cell viability at 0.016 to 100 uM after 4 to 7 days by cell-titer glo assay. The essentials:
as §1

Data set [7] concerns MEF. Nature of the data set: Cytotoxicity against mouse PARP2 deficient MEF cells expressing PARP1 assessed as reduction in cell viability at 0.016 to 100 uM after 4 to 7 days by cell-titer glo assay. The gist of the method: as §1

pEC50, pIC50: −log10 of the molar value.

Poly [ADP-ribose] polymerase 1, sequence (P09874 whole entry): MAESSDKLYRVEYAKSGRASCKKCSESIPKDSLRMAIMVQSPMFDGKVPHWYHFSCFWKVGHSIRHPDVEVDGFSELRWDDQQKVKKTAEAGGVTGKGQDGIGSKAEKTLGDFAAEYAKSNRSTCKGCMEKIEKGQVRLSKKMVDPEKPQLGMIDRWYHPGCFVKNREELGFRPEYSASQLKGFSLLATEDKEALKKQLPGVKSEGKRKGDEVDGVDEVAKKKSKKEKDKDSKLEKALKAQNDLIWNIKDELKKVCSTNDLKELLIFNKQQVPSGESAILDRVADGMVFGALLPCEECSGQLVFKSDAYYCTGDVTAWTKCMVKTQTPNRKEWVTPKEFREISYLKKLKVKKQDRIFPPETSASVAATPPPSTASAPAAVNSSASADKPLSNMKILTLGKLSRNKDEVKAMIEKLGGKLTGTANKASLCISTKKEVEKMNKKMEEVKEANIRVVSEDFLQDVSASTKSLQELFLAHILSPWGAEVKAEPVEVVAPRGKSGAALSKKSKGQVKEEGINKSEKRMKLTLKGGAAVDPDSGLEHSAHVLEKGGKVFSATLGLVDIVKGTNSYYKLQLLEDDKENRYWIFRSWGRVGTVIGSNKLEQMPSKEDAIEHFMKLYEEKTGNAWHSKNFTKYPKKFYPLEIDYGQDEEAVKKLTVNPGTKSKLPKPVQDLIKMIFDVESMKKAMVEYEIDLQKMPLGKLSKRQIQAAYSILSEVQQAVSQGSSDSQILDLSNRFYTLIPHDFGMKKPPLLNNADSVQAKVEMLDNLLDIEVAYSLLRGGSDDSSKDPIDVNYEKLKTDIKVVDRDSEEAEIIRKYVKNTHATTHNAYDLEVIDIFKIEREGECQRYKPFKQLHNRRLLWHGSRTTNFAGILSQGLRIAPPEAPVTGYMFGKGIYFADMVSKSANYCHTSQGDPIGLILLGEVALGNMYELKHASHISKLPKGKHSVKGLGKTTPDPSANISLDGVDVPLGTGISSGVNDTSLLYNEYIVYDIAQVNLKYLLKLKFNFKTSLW

With `CC(C)(C)OC(=O)N1CC2(C1)CN(C(=O)c1cc(Cc3n[nH]c(=O)c4ccccc34)ccc1F)C2`, the Activity in the data set with MEF [1] is less than 50%. In addition, the negative-log EC50 (pEC50) was 4.51 with MEF [2] and 4.61 with MEF [3].

Take `O=C(c1cc(Cc2n[nH]c(=O)c3ccccc23)ccc1F)N1CC2(CCC2)C1`: the negative-log IC50 (pIC50) in data set [4] was 7.47. For the same compound, the Activity with MEF [1] is recorded as less than 50%; in the data set with OVCAR-8, “Non-Toxic”. Moreover, the figures for the pEC50 in the data set on MEF [2] and in the data set on MEF [3] were 4.32 and 4.31, respectively.

Consider `O=C(c1cc(Cc2n[nH]c(=O)c3ccccc23)ccc1F)N1CC2(CCCCC2)C1`, for which the negative-log IC50 (pIC50) in data set [4] was 7.18. Also, the Activity result in the data set with OVCAR-8 is given as “Non-Toxic”. Also, the negative-log EC50 (pEC50) in the data set with MEF [2] is 4.59; with MEF [5], 4.32; in the data set on MEF [3], 4.40.

Turning to `O=C(c1cc(Cc2n[nH]c(=O)c3ccccc23)ccc1F)N1CCC2(CCN(C(=O)C3CC3)C2)C1` (configuration not stated), the pIC50 in data set [4] was 5.59. Moreover, the Activity in the data set on MEF [1] and in the data set on MEF [6] was less than 50% in each case. Moreover, the pEC50 with MEF [3] is 4.15.

Regarding `O=C(c1cc(Cc2n[nH]c(=O)c3ccccc23)ccc1F)N1CCC2(CCCCC2)CC1`, the negative logarithm of the IC50 (pIC50) in data set [4] was 7.24. For the same compound, the Activity in the data set with MEF [1] was less than 50%. The negative-log EC50 (pEC50) with MEF [2] and with MEF [3] was 4.38 throughout.

With `O=C(c1cc(Cc2n[nH]c(=O)c3ccccc23)ccc1F)N1CCC12CCC2`, in data set [4], the pIC50 was 7.44. In addition, the Activity in the data set with MEF [1] is less than 50%. Besides, the figures for the pEC50 in the data set on MEF [2] and with MEF [3] were 4.32 and 4.23, respectively.

With `O=C(c1cc(Cc2n[nH]c(=O)c3ccccc23)ccc1F)N1CCC2(CCN(C(=O)C3CC3)CC2)C1`, the pIC50 in data set [4] was 6.65. In addition, the Activity with MEF [1] is given as less than 50%. Besides, the figures for the pEC50 in the data set with MEF [2] and in the data set with MEF [3] were 4.38 and 4.21, respectively.

As for `O=C(c1cc(Cc2n[nH]c(=O)c3ccccc23)ccc1F)N1CC2(COC2)C1`, the Activity in the data set with MEF [1] is less than 50%. Moreover, the pEC50 in the data set with MEF [2] is 4.28; in the data set with MEF [3], 4.27.

For `O=C(c1cc(Cc2n[nH]c(=O)c3ccccc23)ccc1F)N1CCC12CCNCC2`, the Activity in the data set on MEF [1] and in the data set on MEF [6] was less than 50% throughout. Moreover, the pEC50 in the data set with MEF [3] was 3.98.

`O=C(c1cc(Cc2n[nH]c(=O)c3ccccc23)ccc1F)N1CCC2(CCNCC2)CC1`: the pIC50 in data set [4] is 6.63. In addition, the Activity with MEF [1] and in the data set with MEF [6] was less than 50% throughout. Moreover, the pEC50 in the data set on MEF [3] was 4.22.

With `O=C(c1cc(Cc2n[nH]c(=O)c3ccccc23)ccc1F)N1CCC2(C1)CN(C(=O)C1CC1)C2`, the pIC50 in data set [4] is 5.60. For the same compound, the Activity with MEF [1] and in the data set with MEF [6] was less than 50% each time. The pEC50 in the data set with MEF [3] was 4.21.

Take `O=C(c1cc(Cc2n[nH]c(=O)c3ccccc23)ccc1F)N1CCC2(CCC2)C1`: the negative logarithm of the IC50 (pIC50) in data set [4] is 7.49. Also, the Activity in the data set on MEF [1] is less than 50%. The pEC50 was 4.34 with MEF [2] and 4.26 with MEF [3].

As to `O=C(c1cc(Cc2n[nH]c(=O)c3ccccc23)ccc1F)N1CC2(CCN(C(=O)C3CC3)CC2)C1`, in data set [4], the pIC50 is 7.00. Further, the Activity with MEF [1] is reported as less than 50%. The negative logarithm of the EC50 (pEC50) is 4.31 in the data set with MEF [2] and 4.24 with MEF [3].

Turning to `O=C(c1cc(Cc2n[nH]c(=O)c3ccccc23)ccc1F)N1CCC2(CNC2)C1`, in data set [4], the pIC50 is 5.91. Also, the Activity in the data set on MEF [1], with MEF [6] and in the data set with MEF [7] was less than 50% each time.

For `O=C(C1CC1)N1CC2(CCN2C(=O)c2cc(Cc3n[nH]c(=O)c4ccccc34)ccc2F)C1`, the negative logarithm of the IC50 (pIC50) in data set [4] is 6.89. Besides, the Activity in the data set on MEF [1] is given as less than 50%. In addition, the negative-log EC50 (pEC50) with MEF [2] is 4.27; in the data set with MEF [3], 4.33.

For the compound `CC(C)(C)OC(=O)N1CCC2(CC1)CN(C(=O)c1cc(Cc3n[nH]c(=O)c4ccccc34)ccc1F)C2`, the pEC50 in the data set with MEF [2] is 4.63; in the data set on MEF [5] it was 4.31; in the data set on MEF [3], 4.38.

With `O=C(c1cc(Cc2n[nH]c(=O)c3ccccc23)ccc1F)N1CCC2(CC1)CCN(C(=O)C1CC1)CC2`, in the data set on OVCAR-8, the Activity entry is on record as “Non-Toxic”. The values for the pEC50 with MEF [2], in the data set with MEF [5] and with MEF [3] were 4.61, 4.30 and 4.67, respectively.

With `O=C(c1cc(Cc2n[nH]c(=O)c3ccccc23)ccc1F)N1CCC12CNC2`, the pIC50 in data set [4] was 6.28. The Activity in the data set on MEF [1], in the data set with MEF [6] and with MEF [7] was less than 50% each time.

With `O=C(c1cc(Cc2n[nH]c(=O)c3ccccc23)ccc1F)N1CCC12CCCCC2`, the negative-log IC50 (pIC50) in data set [4] is 6.55. Also, the Activity with MEF [1] is less than 50%. Besides, the results for the pEC50 in the data set with MEF [2] and in the data set on MEF [3] were 4.49 and 4.10, respectively.

`O=C(C1CC1)N1CCC2(CC1)CCN2C(=O)c1cc(Cc2n[nH]c(=O)c3ccccc23)ccc1F`: the negative logarithm of the IC50 (pIC50) in data set [4] was 6.37. Also, the Activity in the data set with MEF [1] is less than 50%. For the same compound, the values for the pEC50 with MEF [2] and with MEF [3] were 4.32 and 4.35, respectively.

Turning to `COC1CCN(C(=O)c2cc(Cc3n[nH]c(=O)c4ccccc34)ccc2F)CC1` [AZD2461], the negative-log IC50 (pIC50) in data set [4] was 8.77.

As for `O=C(c1cc(Cc2n[nH]c(=O)c3ccccc23)ccc1F)N1CCC2(CCCCC2)C1`, the negative logarithm of the IC50 (pIC50) in data set [4] was 6.85. The pEC50 in the data set with MEF [2] was 4.37; with MEF [5], 4.29; in the data set on MEF [3], 4.33.

In the case of `CC(C)(C)OC(=O)N1CC2(CCN2C(=O)c2cc(Cc3n[nH]c(=O)c4ccccc34)ccc2F)C1`, the pIC50 in data set [4] is 6.06. Further, the Activity with MEF [1] is given as less than 50%. Moreover, the negative logarithm of the EC50 (pEC50) in the data set with MEF [2] was 4.37; in the data set on MEF [3], 4.45.

In the case of `CC(C)(C)OC(=O)N1CC2(CCN(C(=O)c3cc(Cc4n[nH]c(=O)c5ccccc45)ccc3F)C2)C1`, in the data set with MEF [1], the Activity is on record as less than 50%. The results for the pEC50 in the data set with MEF [2] and in the data set with MEF [3] were 4.53 and 4.50, respectively.

For the compound `O=C(c1cc(Cc2n[nH]c(=O)c3ccccc23)ccc1F)N1CCC2(CCCC2)C1`, the pIC50 in data set [4] was 7.29. For the same compound, the pEC50 is 4.50 in the data set on MEF [2] and 4.26 in the data set on MEF [3].

As to `O=C(c1cc(Cc2n[nH]c(=O)c3ccccc23)ccc1F)N1CC2(CNC2)C1`, in data set [4], the negative logarithm of the IC50 (pIC50) was 5.62. In addition, the Activity with MEF [1], in the data set on MEF [6] and with MEF [7] was less than 50% in each case.

`O=C(c1cc(Cc2n[nH]c(=O)c3ccccc23)ccc1F)N1CCC2(CCNC2)C1` (configuration not stated): in data set [4], the pIC50 is 5.95. For the same compound, the Activity in the data set with MEF [1] and in the data set with MEF [6] was less than 50% throughout.

As for `CC(C)(C)OC(=O)N1CCC2(CC1)CCN2C(=O)c1cc(Cc2n[nH]c(=O)c3ccccc23)ccc1F`, the negative logarithm of the IC50 (pIC50) in data set [4] is 5.53. The Activity in the data set with MEF [1] is less than 50%. The negative-log EC50 (pEC50) in the data set with MEF [2] was 4.63; in the data set with MEF [3] it was 4.48.

On to `O=C(c1cc(Cc2n[nH]c(=O)c3ccccc23)ccc1F)N1CCC2(CCNCC2)C1`, for which the pIC50 in data set [4] was 5.41. Also, the Activity with MEF [1], in the data set with MEF [6] and in the data set with MEF [7] was less than 50% in each case.

As to `O=C(c1cc(Cc2n[nH]c(=O)c3ccccc23)ccc1F)N1CC2(CCNCC2)C1`, the negative logarithm of the IC50 (pIC50) in data set [4] is 5.85. The Activity with MEF [1] and in the data set on MEF [6] was less than 50% throughout. For the same compound, the negative logarithm of the EC50 (pEC50) in the data set with MEF [3] was 4.16.

What is called pEC50 is the EC50 on a negative log10 scale, so that one unit is a factor of ten. The pIC50 is the negative decadic logarithm of the IC50, by convention in mol/L.
